Data reported in article PMC12065821 (Scientific Reports, 2025).

Key:
rats [1] = test: Renal histological examination; format: in vivo; details: rat kidney; for histological lesions during the first 2 h: PAS stain; for maximal SQS: mean ± SD, SD
[2] = Kidney PK of CMS/CMS-E2 and formed colistin/colistin B; format: in vivo, rats; details: for Cmax CMS/CMS-E2 in kidneys: mean ± SD, SD
Procedure, shortened: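 Male Sprague-Dawley rats (300 ± 15 g) got one i.p. dose in saline. At each sampling time rats were anaesthetised with tiletamine-zolazepam (40 mg/kg) and killed, and the left kidney was frozen at −70 °C. Kidney cortex was homogenised in saline (1:10 m/v, 1% BSA). Samples went through WCX solid-phase extraction with polymyxin B1 internal standard, then LC-MS/MS. Prodrug was calculated as total (after […] sulfuric acid hydrolysis) minus free colistin/colistin B. Parameters came from non-compartmental analysis.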

[3] = PK-TD model, PK component; format: in vivo; details: rats, single i.p. CMS 10 mg/kg CBA, one-compartment PK-TD model, mean ± SD
Procedure, shortened: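 Plasma prodrug and formed colistin/colistin B concentrations after i.p. dosing were fitted by a compartmental model. The final model used one compartment each for prodrug and formed drug, a conversion rate constant, and linear first-order total clearance from both. Fit was judged by R², AIC, BIC and visual inspection. Estimates are mean ± SD.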

[4] = rats; CMS and formed colistin; cited from earlier work
rats [5] = test: Maximal tolerability dose; format: in vivo; details: intraperitoneal
[6] = Plasma PK of CMS/CMS-E2 and formed colistin/colistin B; format: in vivo, rats; details: rat plasma, LC-MS/MS, NCA, mean ± SD
Procedure, shortened: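 Male Sprague-Dawley rats were dosed once i.p. in saline, and serial jugular-vein blood was taken before and after dosing. Blood was heparinised (1%), spun at 4,982 × g for 10 min at 4 °C, and plasma stored at −70 °C. Plasma (40 µL) went through WCX solid-phase extraction with polymyxin B1 internal standard, then LC-MS/MS. Prodrug was total (acid-hydrolysed) minus free analyte. […] Values are mean ± SD, compared by Wilcoxon rank sum.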

[7] = physiologically-based PK model; cited from earlier work
patients = details: meta-analyses; cited from earlier work
rats [8] = test: PK-TD model, TD component; format: in vivo; details: i.p., mean ± SD
Procedure, shortened: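 Plasma creatinine and BUN time courses were linked to plasma colistin/colistin B through an indirect hypothetical effect compartment. K_e is the rate constant from the central to the effect compartment. The effect was linear: E = E₀ + S·C_e, with E₀ the pre-dose baseline. T_lag was calculated as 1/K_e. Fit was judged by R², AIC, BIC and visual inspection. Parameters are mean ± SD.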

rats [9] = test: Kidney injury biomarkers: plasma CR and BUN; format: in vivo; details: rat plasma, mean ± SD
Procedure, shortened: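 Rats (male Sprague-Dawley) received one i.p. injection in saline, with a saline control group. Plasma came from serial heparinised jugular-vein samples, plus blood taken at sacrifice in a second cohort. Creatinine and blood urea nitrogen were measured on an automatic biochemical analyser. Peak levels and times to peak were taken from the time profiles and given as mean ± SD.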

[10] = tested on: human kidney proximal tubular HK-2 cells; details: identical dose of 0.75 mM; cited from earlier work
[11] = cited from earlier work
[12] = single i.p. CMS or CMS-E2 20 mg/kg CBA
[13] = rat kidney cortex, single i.p. CMS or CMS-E2 20 mg/kg CBA, LC-MS/MS, NCA

colistin methanesulphonate [CMS]
histological lesions during the first 2 h (rats [1]; single i.p. CMS 10 mg/kg CBA): No obvious histological lesion
histological lesions during the first 2 h (rats [1]; [12]): No obvious histological lesion
recovery of histological damage at 8 h (rats [1]; single i.p. CMS 10 mg/kg CBA): most of the damage was completely recovered
maximal SQS (rats [1]; single i.p. CMS 10 mg/kg CBA): 2.00 ± 0.00
recovery of histological damage at 24 h (rats [1]; single i.p. CMS 20 mg/kg CBA): all damage was completely recovered
maximal SQS (rats [1]; [12]): 3.00 ± 0.00
Tmax CMS/CMS-E2 in kidneys ([2]; rat kidney cortex, single i.p. CMS 10 mg/kg CBA, LC-MS/MS, NCA): 2 h
Cmax CMS/CMS-E2 in kidneys ([2]; rat kidney cortex, single i.p. CMS 10 mg/kg CBA, LC-MS/MS): 64.2 ± 38.1 µg/g
AUC0-inf CMS/CMS-E2 in kidneys [2, 13]: 1620 µg·h/g
Tmax CMS/CMS-E2 in kidneys [2, 13]: 4 h
t1/2 CMS/CMS-E2 in kidneys [2, 13]: 1.03 h
Cmax CMS/CMS-E2 in kidneys ([2]; rat kidney cortex, single i.p. CMS or CMS-E2 20 mg/kg CBA, LC-MS/MS): 281 ± 92.8 µg/g
CMS concentration in renal tissue at 6, 8 h ([2]; rat kidney, single i.p. CMS 10 mg/kg CBA, LC-MS/MS): below the lower limit
CMS concentration in renal tissue at 24 h ([2]; rat kidney, single i.p. CMS 20 mg/kg CBA, LC-MS/MS): below the lower limit
Kidney/plasma ratio of Cmax, CMS/CMS-E2 ([2]; rats, single i.p. CMS or CMS-E2 20 mg/kg CBA): 7.11
CLCMS/CMS-E2 (total body clearance) [3]: 5.14 ± 0.196 mL/min/kg
Ka CMS/CMS-E2 (absorption rate) [3]: 2.02 ± 0.260 h⁻¹
V (volume of distribution) [3]: 0.194 ± 0.0128 L/kg
t1/2 in prior reports [4]: 0.333 to 0.667 h
maximal tolerability dose (rats [5]): 20 mg/kg CBA
AUC0-inf CMS/CMS-E2 in plasma ([6]; single i.p. CMS 10 mg/kg CBA): 30700 ± 763 ng·h/mL
CL/F CMS/CMS-E2 ([6]; single i.p. CMS 10 mg/kg CBA): 5.42 ± 0.132 mL/min/kg
Cmax CMS/CMS-E2 in plasma ([6]; single i.p. CMS 10 mg/kg CBA): 21400 ± 727 ng/mL
Tmax CMS/CMS-E2 in plasma ([6]; single i.p. CMS 10 mg/kg CBA): 0.333 ± 0.118 h
Vd/F CMS/CMS-E2 ([6]; single i.p. CMS 10 mg/kg CBA): 0.213 ± 0.0362 L/kg
t1/2 CMS/CMS-E2 in plasma ([6]; single i.p. CMS 10 mg/kg CBA): 0.453 ± 0.068 h
AUC0-inf CMS/CMS-E2 in plasma [6, 12]: 149000 ± 69600 ng·h/mL
CL/F CMS/CMS-E2 [6, 12]: 2.99 ± 2.02 mL/min/kg
Cmax CMS/CMS-E2 in plasma [6, 12]: 39500 ± 13700 ng/mL
Tmax CMS/CMS-E2 in plasma [6, 12]: 1.30 ± 0.458 h
Vd/F CMS/CMS-E2 [6, 12]: 0.266 ± 0.0816 L/kg
t1/2 CMS/CMS-E2 in plasma [6, 12]: 1.27 ± 0.557 h
renal CMS conversion [7]: < 1%
incidence of CMS-associated nephrotoxicity (patients): up to 48%
S (slope between colistin/colistin B concentration in effect compartment and CR) (rats [8]; E = E0 + S·Ce): 20.9 ± 9.13 mmol/g
Ke (rate from colistin/colistin B central compartment to effect compartment), BUN (rats [8]; indirect link PK-TD model, effect = BUN): 0.157 ± 0.100 h⁻¹
Ke (rate from colistin/colistin B central compartment to effect compartment), CR (rats [8]; indirect link PK-TD model, effect = plasma CR): 0.833 ± 0.555 h⁻¹
Tlag (lag time), BUN (rats [8]; reciprocal of Ke, effect = BUN): 8.45 ± 4.08 h
Tlag (lag time), CR (rats [8]; reciprocal of Ke, effect = plasma CR): 1.73 ± 1.22 h
peak BUN level (rats [9]; single i.p. CMS 10 mg/kg CBA): 8.09 ± 1.66 mmol/L
peak CR level (rats [9]; single i.p. CMS 10 mg/kg CBA): 31.3 ± 5.41 µmol/L
time of peak BUN (rats [9]; single i.p. CMS 10 mg/kg CBA): 5.00 ± 0.00 h
time of peak CR level (rats [9]; single i.p. CMS 10 mg/kg CBA): 2.67 ± 1.70 h
peak BUN level (rats [9]; [12]): 17.8 ± 3.83 mmol/L
peak CR level (rats [9]; [12]): 93.1 ± 29.8 µmol/L
time of peak BUN (rats [9]; [12]): 7.82 ± 1.34 h
time of peak CR level (rats [9]; [12]): 5.36 ± 1.30 h

colistin A
apoptotic effect relative to colistin B [10]: three times
plasma protein binding [11]: 56.6 ± 9.25%
